Assay outcomes from PubChem.
MC4R barr agon = MC4R agonists recruiting beta-arrestin, primary screen, cell-based, luminescence, agonist arm of biased-ligand search | Melanocortin receptor 4 (Homo sapiens), P32245 | U2OS MC4R beta-arrestin complementation; percent of melanotan II response, DMSO zero | activation, % at 8.9 µM | hit rate 0.98% among 360,000 | AID 540308, 2011;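 active = activation above a per-plate cutoff, the mean activation of sample wells on that plate plus 3 SD, cut at about 8% in these data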
Target sequence (P32245 whole entry, looked up): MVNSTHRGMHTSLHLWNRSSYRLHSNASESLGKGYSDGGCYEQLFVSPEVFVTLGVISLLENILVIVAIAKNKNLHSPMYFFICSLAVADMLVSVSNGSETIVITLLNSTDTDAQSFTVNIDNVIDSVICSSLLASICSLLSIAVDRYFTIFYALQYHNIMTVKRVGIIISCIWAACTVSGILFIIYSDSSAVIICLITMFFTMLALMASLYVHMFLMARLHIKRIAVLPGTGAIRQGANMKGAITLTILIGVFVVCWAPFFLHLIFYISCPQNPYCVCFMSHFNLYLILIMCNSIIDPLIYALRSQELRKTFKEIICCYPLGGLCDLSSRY
Beta apoptosis = inhibitors of cytokine-induced beta cell apoptosis, primary screen, luminescence; INS-1E cytokine-induced death, ATP luminescence, 48 h; percent of positive-control rescue, neutral wells zero; hit rate 0.8% among 300,000; protection from apoptosis, % (no concentration beside the values);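 active = Every replicate reaches about 75%, or at least half do and their mean reaches it too, limit read from the data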;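 note: higher means more ATP so stronger rescue from cytokine killing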
ANO1 activ = TMEM16A chloride channel activators or potentiators, primary screen, cell-based, HTS; B-score at 10 µM; HEK293 TMEM16A/YFP-H148Q/I152L, iodide quench fluorescence; stronger effect = lower value; hit rate 0.3% among 340,000;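 active = fluorescence-ratio B-score plate-corrected deviation score at least 3 library SD below zero, with starting fluorescence score within 5 deviations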;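 note: channel opened by trigger with iodide after compound preincubation; score built on the fluorescence ratio of max minus min over baseline; more negative score means more quench and so TMEM16A activation or potentiation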
CSC inhib = cancer stem cell viability inhibitors, primary screen, luminescence; hit rate 1.1% among 300,000; cancer stem cell-like cells viability; inhibition, % at 7.5 µM; in the data active = inhibition above about 75%; tested in HMLE shEcad cells
MC4R antag cAMP = MC4R antagonists of cAMP signaling, primary screen, cell-based, TR-FRET, antagonist arm of biased-ligand search | hit rate 0.48% among 360,000 | MC4R-expressing cells, MTII-stimulated cAMP, LANCE TR-FRET | inhibition, % at 6.5 µM | AID 540295, 2011 | Melanocortin receptor 4 (Homo sapiens), P32245;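 active = inhibition above its plate's cutoff, the mean of tested wells on that plate plus 3 SD, cut at about 29% in these data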
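Assay system: U2OS-MC4R stable cell line; Also added: Melanotan II; Technique: Eu-cAMP/anti-cAMP TR-FRET, emission 671 nm; Times: 30-min compound, 1-h challenge, 1-h detection, room temperature.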
TMEM16A inh = TMEM16A chloride channel inhibitors, primary screen, cell-based, HTS; Anoctamin-1 (Mus musculus), Q8BHY3; HEK293 TMEM16A/YFP iodide influx fluorescence, ionomycin; normalized B-score (activity score, 25-100; higher = stronger inhibition) at 10 µM; hit rate 1.2% among 310,000;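 active = ratio plate-corrected score three or more library SD toward inhibition, starting fluorescence score within five deviations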;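 note: score derived from kinetic fluorescence span divided by baseline fluorescence per well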
MC4R barr conf = MC4R beta-arrestin agonists, retest, confirmation, cell-based, luminescence, U2OS; shares compounds with MC4R barr agon; U2OS MC4R beta-arrestin recruitment; scaled DMSO 0%, Melanotan II 100%; activation, % at 8.9 µM; hit rate 31% among 2,400; AID 602192, 2012;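 active = mean activation across replicates above the hit cutoff set in the earlier primary screen, cut at about 8% in these data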
MOR DOR agonist = agonists of MOR-DOR heterodimerization, counter-screen for MC4R biased agonist project, cell-based, luminescence | shares compounds with MC4R barr agon | U2OS PathHunter beta-arrestin, beta-gal luminescence; percent of deltorphin B response, DMSO zero | activation, % at 9.2 µM | hit rate 5.8% among 2,400;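 active = mean activation across replicates exceeds the hit threshold derived in the earlier primary screen, cut at about 18% in these data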
Large screens that a line does not name were inactive (follow-up assays come after a bar, where shown). Hits are enriched below; roughly 3.8% of the tested compounds scored in any of these assays.

CCc1ccc(-c2nc(NC(=O)c3ccc(OCC(=O)Nc4ccc(F)cc4)c(OC)c3)sc2C)cc1	MC4R barr agon 11 | MC4R barr conf 10 | MOR DOR agonist inactive
CC1(C(=O)NS(=O)(=O)c2ccc(Cl)cc2)CCN1C(=O)CCc1ccccc1 (centres undefined)	none (no result: Beta apoptosis, ANO1 activ, CSC inhib, TMEM16A inh)
CCCn1c(=S)[nH]c2cc(C(=O)N3CCc4ccccc4C3)ccc2c1=O	MC4R barr agon 12 | MC4R barr conf inactive | MOR DOR agonist inactive
CS(=O)(=O)c1ccc(CNC(=O)C2(C(F)(F)F)CC(CCCO)CCCO2)cc1 (centres undefined)	none (no result: MC4R barr agon, ANO1 activ, MC4R antag cAMP)
COC(=O)c1cnc(Nc2nc(CN)cs2)nc1C(F)(F)F	none (no result: Beta apoptosis, ANO1 activ, CSC inhib, TMEM16A inh)
CC(C)(Oc1ccc(Cl)cc1)C(=O)NCC(c1ccco1)N1CCCCC1 (centres undefined)	none
CCN(CC)CC(C)CNC(=O)CC(C(=O)N1CCc2ccccc21)n1ccnc1 (centres undefined)	none (no result: Beta apoptosis)
CCCc1c(C(=O)N/N=C/c2cccc3ccccc23)nnn1-c1nonc1N	MC4R barr agon 17 | MC4R barr conf inactive | MOR DOR agonist inactive
Cc1ccc(NC(=O)CN2C(=O)S/C(=C\c3ccccn3)C2=O)cc1	none
Cc1csc(CN(C)C(=O)CC2C(=O)NCCN2Cc2ccc(Cl)c(F)c2)n1 (centres undefined)	none
C#CCOCCOCCOCCNc1nc(N2CCN(C(=O)[C@H](CCC(=O)O)n3cc([C@@H](N)CCCCN)nn3)CC2)nc(N2CCN(C(=O)[C@H](CCCCN)n3cc([C@@H](N)CC(N)=O)nn3)CC2)n1	none (no result: CSC inhib, TMEM16A inh)
COc1ccc(-c2coc3c(C(=O)NCc4cccs4)cccc23)c(C)c1	none (no result: Beta apoptosis, ANO1 activ, CSC inhib, TMEM16A inh)
Cc1ccc(S(=O)(=O)N2CCN(C(=O)CSCc3ccc(C(C)C)cc3)CC2)cc1	none (no result: TMEM16A inh)
CCOc1ccc(-c2nnc(-c3ccc(OC)cc3)o2)cc1	MC4R barr agon 31 | MC4R barr conf inactive | MOR DOR agonist inactive
CC(/C=C1\SC(=S)N(CCC(=O)Nc2ccc(O)cc2)C1=O)=C\c1ccccc1	MC4R barr agon 22 | MC4R barr conf 13 | MOR DOR agonist inactive
CCc1nnc(NC(=O)CSc2nnc(-c3ccccc3O)n2CC)s1	none (no result: Beta apoptosis, CSC inhib)
CCc1ccc(Nc2nnc(SCC(=O)NC(=O)c3cccn3C)s2)cc1	MC4R barr agon 20 | MC4R barr conf inactive | MOR DOR agonist inactive
O=c1c(Cl)c(N/N=C/c2ccc(Br)cc2)cnn1-c1ccccc1	MC4R barr agon 16 | MC4R barr conf 12 | MOR DOR agonist inactive
CN1C(=O)/C(=C/c2ccccc2OCc2cccc(F)c2)NC1=S	MC4R barr agon 30 (no result: CSC inhib) | MC4R barr conf inactive | MOR DOR agonist inactive
COc1cccc(-c2cnc3c(NC(C)=O)cc(-c4ccsc4)cn23)c1	MC4R barr agon 37 (no result: Beta apoptosis, ANO1 activ, CSC inhib, TMEM16A inh) | MC4R barr conf 42 | MOR DOR agonist inactive
COc1cc(-c2nc(-c3ccc(NC(=O)c4ccc5c(c4)OCO5)cc3)no2)cc(OC)c1OC	MC4R barr agon 23 | MC4R barr conf 28 | MOR DOR agonist 24
COc1cc2c(cc1N)-c1ccc(N)cc1C2=O	none (no result: Beta apoptosis, ANO1 activ, CSC inhib, TMEM16A inh)
COc1ccc(NS(=O)(=O)c2cc([N+](=O)[O-])ccc2N/N=C/c2c(C)[nH]c3ccccc23)cc1	none (no result: Beta apoptosis, CSC inhib, TMEM16A inh)
O=C(Nc1nc2ccccc2s1)c1cc(-c2ccco2)nc2ccccc12	none (no result: CSC inhib)
CS(=O)(=O)N1CCN(c2nnc(-c3ccccc3)c3ccccc23)CC1	none (no result: Beta apoptosis)
FC(F)(F)c1cc(-c2cccs2)nc2cc(-c3cccs3)nn12	MC4R barr agon 25 | MC4R barr conf inactive | MOR DOR agonist inactive
CC1CC(C)CN(C(=O)CN2C(=O)NC3(CCCCCC3)C2=O)C1 (centres undefined)	none (no result: CSC inhib, TMEM16A inh)
O=C(NC1CC1)c1cccc(NC(=O)C2CCCCC2)c1	none (no result: Beta apoptosis, ANO1 activ, CSC inhib, TMEM16A inh)
O=[N+]([O-])c1ccc2c(c1)C(=Nc1ccccc1)c1ccccc1-2	MC4R barr agon 11 (no result: Beta apoptosis, CSC inhib, TMEM16A inh) | MC4R barr conf inactive | MOR DOR agonist inactive
COc1ccc(-n2c(C)cc(C(=O)COC(=O)c3ccc(O)cc3O)c2C)cc1	MC4R barr agon 11 (no result: Beta apoptosis, CSC inhib, TMEM16A inh) | MC4R barr conf inactive | MOR DOR agonist inactive
O=C(CCN1C(=O)/C(=C/c2cccs2)SC1=S)Nc1cccc(O)c1	none (no result: Beta apoptosis)
Clc1ccc(OCc2nn3c(-c4ccco4)nnc3s2)c(Cl)c1	MC4R barr agon 21 | MC4R barr conf inactive | MOR DOR agonist inactive
Cc1cc(Br)cc2c1N(C)C(=O)C2(c1ccc(O)cc1)c1ccc(O)cc1	none
COc1cc(CCC(=O)OCC(=O)Nc2ccc(C)cc2Cl)cc(OC)c1OC	none (no result: Beta apoptosis)
CN(CC(=O)N1CCN(Cc2ccccc2)CC1)C(=O)Cc1cccc2ccccc12	none (no result: TMEM16A inh)
O=C(CSc1nnc(COc2ccc(Cl)cc2)n1Cc1ccco1)c1ccccc1F	MC4R barr agon 22 | MC4R barr conf inactive | MOR DOR agonist inactive
COc1ccc(C(OCC(O)CNCCc2ccc(S(N)(=O)=O)cc2)c2ccc(OC)cc2)cc1 (centres undefined)	none
Cc1cc(/C=N/n2cnnc2)c(C)n1-c1ccc(OCc2ccc(Cl)cc2Cl)cc1	MC4R barr agon 14, Beta apoptosis 113, CSC inhib 103, TMEM16A inh 100 | MC4R barr conf inactive | MOR DOR agonist inactive
O=C(NC(=S)Nc1ccccc1)c1cncc(C#Cc2ccccc2)c1	MC4R barr agon 14 | MC4R barr conf inactive | MOR DOR agonist inactive
COc1ccc(C(C)=O)cc1COc1ccc(Cl)cc1Cl	MC4R barr agon 11 | MC4R barr conf inactive | MOR DOR agonist inactive
COc1cc(NC(=O)c2cc3c(=O)n(C)c4ccccc4c3n2C)cc(OC)c1OC	MC4R barr agon 31 | MC4R barr conf inactive | MOR DOR agonist inactive
CN(C)C(=O)c1cccc(-c2cnc3c(NC=O)cc(-c4ccccc4F)cn23)c1	MC4R barr agon 9.8 (no result: Beta apoptosis, ANO1 activ, CSC inhib, TMEM16A inh) | MC4R barr conf 11 | MOR DOR agonist inactive
CN(CC(=O)NCC(=O)Nc1ccc(F)cc1)CC(=O)Nc1ccc(Cl)c(C(F)(F)F)c1	none (no result: Beta apoptosis, CSC inhib, TMEM16A inh)
COc1cc(F)ccc1-c1csc(C(O)c2ccc(F)c(F)c2)n1 (centres undefined)	none (no result: Beta apoptosis, ANO1 activ, CSC inhib, TMEM16A inh)
O=C(Nc1ccc(N2CCOCC2)cc1)c1ccc2nc(-c3ccco3)c(-c3ccco3)nc2c1	MC4R barr agon 10 (no result: Beta apoptosis, CSC inhib) | MC4R barr conf inactive | MOR DOR agonist inactive
O=C(c1ccco1)N1CCN(C(=O)c2cnn3c2NC(c2cccs2)CC3C(F)(F)F)CC1 (centres undefined)	none
COc1cc(NC(=O)c2oc3ccccc3c2C)ccc1NC(=O)c1ccco1	MC4R barr agon 9.7 (no result: CSC inhib) | MC4R barr conf inactive | MOR DOR agonist inactive
COC(=O)c1sccc1N/N=C/c1cccc(OC)c1O	MC4R barr agon 14 | MC4R barr conf inactive | MOR DOR agonist inactive
